Results from different studies.
CDK1 with cyclin B: Cyclin-dependent kinase 1, with cyclin B (CDK1, Homo sapiens, UniProt P06493)
CDK1: Cyclin-dependent kinase 1 (CDK1, Homo sapiens, UniProt P06493)
CDK1 with cyclin B1: Cyclin-dependent kinase 1, with cyclin B1 (CDK1, Homo sapiens, UniProt P06493)
CDK1 with cyclin A: Cyclin-dependent kinase 1, with cyclin A (CDK1, Homo sapiens, UniProt P06493)

| SMILES | target | read-out | action | method | concentration | quantity | result |
| --- | --- | --- | --- | --- | --- | --- | --- |
| Cc1ccc(C(=O)NCc2ccsc2)cc1C#Cc1cn(C(C)C)c2ncnc(N)c12 | CDK1 with cyclin B | enzyme activity | inhibitor | – | 1 µM | activity vs control | 100% |
| CCN(CC)CCNC(=O)c1c(C)[nH]c(/C=C2\C(=O)Nc3ccc(F)cc32)c1C | CDK1 with cyclin B | enzyme activity | inhibitor | – | 0.3 µM | inhibition | 2% |
| CCCCNc1ncc2c(-c3ccc(F)cc3)nn(C[C@H]3CC[C@H](N)CC3)c2n1 | CDK1 | target engagement in cells | inhibitor | chemoproteomics | 20 mM | inhibition | 4.2% |
| COc1cc2ncnc(Nc3ccc(Oc4ccccc4)c(C)c3C)c2cc1OC | CDK1 with cyclin B | enzyme activity | inhibitor | – | 1 µM | inhibition | 3% |
| Cc1ccc(Nc2nccc(N(C)c3ccc4c(C)n(C)nc4c3)n2)cc1S(N)(=O)=O | CDK1 with cyclin B | enzyme activity | inhibitor | – | 0.3 µM | inhibition | 14% |
| O=Nc1c(-c2c(O)[nH]c3ccccc23)[nH]c2ccccc12 | CDK1 with cyclin B | cell-free assay | – | – | 0.5 µM | remaining signal | 68.7% |
| CC(C)(C)c1nc(-c2cccc(NS(=O)(=O)c3c(F)cccc3F)c2F)c(-c2ccnc(N)n2)s1 | CDK1 with cyclin B1 | enzyme activity | inhibitor | radiometric | 1 µM | remaining activity | 89% |
| CNCc1ccc(-c2cc(-c3nc(-c4ccc(S(=O)(=O)C(C)C)cc4)cnc3N)on2)cc1 | CDK1 with cyclin B | enzyme activity | inhibitor | – | 0.4 µM | inhibition | 0% |
| O=C(Nc1cnn(-c2csc(C(=O)NC3COC3)c2)c1)Nc1c(F)cccc1Cl | Cyclin-dependent kinase 1, with cyclin E (CDK1, Homo sapiens, UniProt P06493) | enzyme activity | inhibitor | – | 5 µM | remaining activity | 98.4% |
| CNC(=O)c1cc(Oc2ccc(NC(=O)Nc3ccc(Cl)c(C(F)(F)F)c3)cc2)ccn1 | CDK1 with cyclin B | enzyme activity | inhibitor | – | 0.3 µM | inhibition | -5% |
| Cc1sc(C(=O)NC2COC2)cc1-n1cc(NC(=O)Nc2c(F)cccc2Cl)cn1 | CDK1 with cyclin A | enzyme activity | inhibitor | – | 10 µM | remaining activity | 105% |
| COc1cc(OC)c(C=C2C(O)=Nc3ccccc32)c(OC)c1 | CDK1 with cyclin B | cell-free assay | – | – | 0.5 µM | remaining signal | 83% |
| CC(C)(O)[C@H]1CC[C@H](Nc2ccc3ncc(-c4cccc(C(F)(F)F)c4)n3n2)CC1 | CDK1 with cyclin B | enzyme activity | inhibitor | – | 1 µM | remaining activity | 66.9% |
| O=C(Nc1cnn(-c2csc(C(=O)NC3COC3)c2)c1)Nc1ccccc1Cl | CDK1 with cyclin B | enzyme activity | inhibitor | – | 5 µM | remaining activity | 92.6% |
| COc1cccc2c(NCc3ccccc3)nc(-n3c(N)nc4ccccc43)nc12 | CDK1 | target engagement in cells | inhibitor | chemoproteomics | 20 mM | inhibition | -2.6% |
| CC(C)n1cnc2c(Nc3cccc(Cl)c3)nc(NCCO)nc21 | CDK1 with cyclin B | cell-free assay | – | – | 0.5 µM | remaining signal | 46.6% |
| CN1CC(Oc2cnc(C#N)cc2-c2ccn3nc(NC(=O)C4CC4)cc3c2)C1 | CDK1 with cyclin B | enzyme activity | inhibitor | – | 1 µM | inhibition | -8% |
| N#CCCc1ccc2c(c1)-c1[nH]c3ccc([N+](=O)[O-])cc3c1CC(=O)N2 | CDK1 with cyclin A | cell-free assay | – | – | 0.5 µM | remaining signal | 24.8% |
| CCCOc1ccc(OC)c(F)c1C(=O)c1ccc(C(=O)N[C@@H]2CNC[C@H]2NC(=O)c2ccc3[nH]ncc3c2)cc1 | CDK1 with cyclin B | enzyme activity | inhibitor | – | 10 µM | remaining activity | 102% |
| O=C1NC(=O)c2cc(Nc3ccc(F)cc3)c(Nc3ccc(F)cc3)cc21 | CDK1 with cyclin A | cell-free assay | – | – | 0.5 µM | remaining signal | 96.1% |
| CCN(CC)c1ccc(C2=NNC(=O)CC2C)cc1[N+](=O)[O-] (stereo not drawn) | CDK1 with cyclin B | enzyme activity | inhibitor | – | 10 µM | remaining activity | 111% |
| O=C1Nc2ccc(Cl)cc2C1=Cc1cc(Cl)c(O)c(Cl)c1 | CDK1 with cyclin B | cell-free assay | – | – | 0.5 µM | remaining signal | 96.3% |
| CC(C)(C)c1nc2c(s1)c1nc(N)ncc1c1ccc(NS(=O)(=O)c3c(F)cccc3F)c(F)c12 | Cyclin-dependent kinase 1, with cyclin E1 (CDK1, Homo sapiens, UniProt P06493) | enzyme activity | inhibitor | radiometric | 1 µM | remaining activity | 83% |
| CC(C)[C@H](CO)Nc1nc(Nc2cccc(Cl)c2)c2ncn(C(C)C)c2n1 | CDK1 with cyclin A | cell-free assay | – | – | 0.5 µM | remaining signal | 31.7% |
| CC/C(=N\NC(=O)NCc1cccc(O)c1)c1ccc(O)c(C)c1O | CDK1 with cyclin B1 | enzyme activity | inhibitor | – | 0.1 µM | inhibition | -14.8% |
| O=C1NC(=O)c2c1c1c3ccccc3[nH]c1n1cncc21 | CDK1 with cyclin B | cell-free assay | – | – | 0.5 µM | remaining signal | 85.5% |
| Nc1nc(Nc2ccc(S(N)(=O)=O)cc2)sc1C(=O)c1ccccc1[N+](=O)[O-] | CDK1 | enzyme activity | inhibitor | – | 0.1 µM | inhibition | 90 to 93% |
